This is an account of results in article PMC6240402 (The Journal of allergy and clinical immunology, 2018).

The target in series [1] is T1, CCR3 (Homo sapiens, UniProt P51677).
T1 sequence (P51677 1-355): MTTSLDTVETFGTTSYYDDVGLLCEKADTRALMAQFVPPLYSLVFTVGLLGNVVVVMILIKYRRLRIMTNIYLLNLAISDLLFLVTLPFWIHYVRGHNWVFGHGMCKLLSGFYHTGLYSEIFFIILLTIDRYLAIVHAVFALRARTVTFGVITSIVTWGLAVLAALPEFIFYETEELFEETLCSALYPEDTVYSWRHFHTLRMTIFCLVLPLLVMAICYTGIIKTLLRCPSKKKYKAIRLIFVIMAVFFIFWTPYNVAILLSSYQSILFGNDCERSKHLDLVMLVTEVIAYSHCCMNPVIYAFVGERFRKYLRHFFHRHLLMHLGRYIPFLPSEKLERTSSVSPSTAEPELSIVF
Kind of series: CCR3 surface expression/internalization in AML14.3D10-CCR3 cells. It is filed as cell-based. In a few lines: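 CCR3-transfected, eosinophil-differentiated AML14.3D10 cells were exposed for 30 min to vehicle, test peptide (0.01–10 μM) or comparator antagonists (1 μM), each with or without CCL11 (12 nM). Longer exposures ran 24–72 h at 1 μM, with daily medium/inhibitor renewal. Cells were blocked with 10% heat-inactivated human AB serum, stained with PE anti-CCR3 (5E8) or isotype, and analysed by flow cytometry. Values are mean ± SEM, n=3, in triplicate.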

Series [2] addresses T2, CCR3 (human blood eosinophils) (Homo sapiens, UniProt P51677).
T2 sequence (P51677 1-355): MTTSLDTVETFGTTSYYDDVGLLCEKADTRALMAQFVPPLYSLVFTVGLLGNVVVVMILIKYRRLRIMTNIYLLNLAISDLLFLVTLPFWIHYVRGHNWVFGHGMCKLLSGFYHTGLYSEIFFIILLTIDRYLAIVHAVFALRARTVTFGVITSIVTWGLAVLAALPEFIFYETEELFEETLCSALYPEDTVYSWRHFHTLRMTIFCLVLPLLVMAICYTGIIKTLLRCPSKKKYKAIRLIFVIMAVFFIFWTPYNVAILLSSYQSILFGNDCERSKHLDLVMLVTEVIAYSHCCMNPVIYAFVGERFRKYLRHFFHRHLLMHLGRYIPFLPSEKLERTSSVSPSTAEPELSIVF
Kind of series: CCR3 surface expression in human blood eosinophils, prolonged exposure. The format is cell-based. In a few lines:
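Eosinophils came from blood of mild allergic asthmatic donors, separated on a Ficoll-Paque gradient and then negatively selected. Cells got vehicle or 1 μM inhibitor, with or without CCL11 (12 nM), for 24, 48 or 72 h, refreshed daily with medium plus inhibitor. After blocking with 10% heat-inactivated human AB serum, cells were stained with PE anti-CCR3 (clone 5E8) or isotype control and read by flow cytometry. Surface CCR3 is given as % of vehicle: mean ± SEM, n=3, triplicate.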

Series [3] relates to CCR3 (AML14.3D10-CCR3 cells). The format is cell-based. The method, boiled down:
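AML14.3D10-CCR3 cells (an eosinophil-differentiated AML line stably expressing CCR3) were held 24, 48 or 72 h with vehicle or test compound at 1 μM. Medium was replaced daily with fresh complete medium containing compound. Cells were then challenged with CCL11 (12 nM). Each time point was compared with the 24 h point; mean ± SEM, n=3 experiments in triplicate.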

Another series can be described thus: Solubility observation. It is filed as physicochemical. The following applies: authors' own experience; unsuitable for iv injection.
Series [4] addresses T1, CCR3. To be noted: SB328437; cited from earlier work.
The subject of another series is lung eosinophils. To be noted: subcutaneous 100 mg/kg, resuspended with Tween-80; cited from earlier work.
Series [5] has as its target T2, CCR3 (human blood eosinophils). Briefly: Eotaxin-induced chemotaxis of blood eosinophils. The format is cell-based. The following applies: CCL11 12 nM, CCL24 20 nM, CCL26 100 nM. In a few lines: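 Eosinophils were taken from the blood of mild allergic asthmatic subjects, separated over a Ficoll-Paque Plus gradient, then purified by negative selection with an eosinophil isolation kit. The test peptide was given at 0.001–10 μM, with 4 h chemotaxis toward CCL11 (12 nM), CCL24 (20 nM) or CCL26 (100 nM). IC50 and IC90 were derived from the dose-response inhibition curves.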

Series [6] addresses T3, CCR3 (AML14.3D10-CCR3 cells) (Homo sapiens, UniProt P51677).
T3 sequence (P51677 1-355): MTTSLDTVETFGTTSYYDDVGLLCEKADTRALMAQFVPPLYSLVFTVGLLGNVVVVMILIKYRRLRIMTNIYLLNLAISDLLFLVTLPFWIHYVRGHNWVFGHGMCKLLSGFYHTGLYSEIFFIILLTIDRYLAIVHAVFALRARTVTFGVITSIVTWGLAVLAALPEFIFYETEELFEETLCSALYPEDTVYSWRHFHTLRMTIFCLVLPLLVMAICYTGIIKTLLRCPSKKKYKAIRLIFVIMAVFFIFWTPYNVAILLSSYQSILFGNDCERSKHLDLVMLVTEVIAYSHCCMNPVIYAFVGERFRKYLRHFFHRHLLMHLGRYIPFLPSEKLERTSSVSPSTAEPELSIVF
Briefly: Eotaxin-induced chemotaxis of AML14.3D10-CCR3 cells. The format is cell-based. To be noted: CCL11 12 nM, CCL24 20 nM, CCL26 100 nM. The method, boiled down:
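Eosinophil-differentiated acute myeloid leukaemia line stably transfected to express CCR3. Cells exposed to the test peptide across 0.001–10 μM as a dose-response, then allowed to migrate for 4 h toward CCL11 (12 nM), CCL24 (20 nM) or CCL26 (100 nM). Read-out is inhibition of chemotaxis.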

For series [7], the target named is T1, CCR3. Kind of series: 13C HSQC NMR binding to reductively methylated CCR3 positive membranes. The method, boiled down:
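13C HSQC spectra recorded on membranes carrying 13C-reductively methylated CCR3 (lysine di-13CH3 label), compared with CCR3-null membranes. Spectra were taken with or without 1 μM CCL11, in the presence or absence of 2 μM test peptide. Binding was judged from spectral comparisons between conditions.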

Another series relates to sputum eosinophils / AHR. The following applies: clinical trial; cited from earlier work.

Entries after “also recorded” stand apart in the source; their conditions may differ.

Turning to `COC(=O)[C@H](Cc1ccc([N+](=O)[O-])cc1)NC(=O)c1cccc2ccccc12` [SB328437], at CCR3 [1] (effect more pronounced with longer treatment times), the “CCR3 internalization (discussion)” value is given as “partially or completely block CCR3 internalization”. Further, in [2] (1 μM, up to 72h), the “CCR3 surface levels, prolonged exposure” value is “failed to promote CCR3 cell surface accumulation; also recorded: no significant effect on receptor levels”. For the same molecule, in series [3] (AML14.3D10-CCR3, 1 μM, CCL11 12 nM, 72h), the “drop in chemotaxis inhibition level over 72h” value turned out to be 13.7%. For the same molecule, in series [3] (equimolar concentrations, 1 μM), the “CCL11/CCR3-mediated chemotaxis inhibition relative to R321 and UCB35625” value was “less effective inhibitor of CCL11/CCR3-mediated chemotaxis”. For the same molecule, the solubility result in the series “Solubility observation” is recorded as “solubility issues”. On CCR3 [4], the “activity at CCR3 in eosinophils” value was “specific inhibitor of CCR3 in eosinophils”. Moreover, in the series on lung eosinophils, the “OVA-induced accumulation of eosinophils in lungs” value was “successfully suppress OVA-induced accumulation of eosinophils in the lungs”.
For “CCL26: high affinity agonist chemokine of CCR3”, the “induction of chemotaxis, blood eosinophils” value (“induction … blood eosinophils” for short) in series [5] is listed as “undergo CCR3-mediated chemotaxis”. Besides, in series [6], the “induction of chemotaxis, AML14.3D10-CCR3” value was “undergo CCR3-mediated chemotaxis”.
As to “CCL11: high affinity agonist chemokine of CCR3”, the “induction … blood eosinophils” value in [5] is listed as “undergo CCR3-mediated chemotaxis”. The “induction of chemotaxis, AML14.3D10-CCR3” value in series [6] is reported as “undergo CCR3-mediated chemotaxis”. For the same molecule, the “CCR3 internalized from cell surface” value with CCR3 [1] (AML14.3D10-CCR3, CCL11 30 min, flow cytometry) is recorded as “More than 50%”. Also, in series [2] (CCL11 12 nM alone, 24h, % of vehicle), the “CCR3 surface expression, 24h, CCL11 alone” value is ~ 68%. In addition, the “CCR3 surface expression, 72h, CCL11 alone” value in [2] (CCL11 12 nM alone, 72h, % of vehicle) was ~ 18%. Also, the “interference of CCL11 and R321 with each other's binding” value with CCR3 [7] (1 μM CCL11 and 2 μM R321) was “neither CCL11 nor R321 interfere with each other’s binding to the receptor”. In addition, the “effect on CCR3 HSQC signals” value with CCR3 [7] (1 μM CCL11 or 2 μM R321) is listed as “specifically reduced the intensity of CCR3 signals”.
As for `NC(=O)c1ccc(CNC(=O)NC[C@H]2CN(Cc3ccc(Cl)c(Cl)c3)CCO2)cc1` [GW766994], in the series on sputum eosinophils / AHR, the AHR result is “significant inhibition of AHR” and the sputum eosinophils entry is given as “trend towards inhibition of sputum eosinophils”.

B1: CCL24: high affinity agonist chemokine of CCR3 (protein, UniProt O00175 27-119, looked up)
C-C motif chemokine 24: VVIPSPCCMFFVSKRIPENRVVSYQLSSRSTCLKAGVIFTTKKGQQFCGDPKQEWVQRYMKNLDAKQKKASPRARAVAVKGPVQRYPGNQTTC
On to B1, for which the “induction … blood eosinophils” value in series [5] is recorded as “undergo CCR3-mediated chemotaxis”. In series [6], the “induction of chemotaxis, AML14.3D10-CCR3” value is reported as “undergo CCR3-mediated chemotaxis”.
